# Laboratory results reported in ChEMBL document CHEMBL4342509, “New 8-Nitroquinolinone Derivative Displaying Submicromolar in Vitro Activities against Both Trypanosoma brucei and cruzi” (ACS Med Chem Lett, 2020).
# pEC50: −log10 of the molar value.
# Assays:
# [1] = system: Trypanosoma brucei brucei; test: Antitrypanosomal activity against Trypanosoma brucei brucei AnTat 1.9 trypomastigotes assessed as reduction in parasite viability incubated for 69 hrs by Alamar Blue dye based assay; assay type: functional, organism-based; conditions: AnTat 1.9, 69 h
# Method in brief: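 Bloodstream AnTat 1.9 parasites grown at 37°C, 5% CO₂ in MEM with Earle's salts (Baltz-type) plus 0.5 mM mercaptoethanol, 1.5 mM L-cysteine, 0.05 mM bathocuproine sulfate and 20% heat-inactivated horse serum. EC50 from nonlinear regression, three independent experiments in duplicate.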
# [2] = Selectivity index, ratio of CC50 for human HepG2 cells to EC50 for Trypanosoma brucei brucei trypomastigotes AnTat 1.9; assay type: toxicity; conditions: read-out: Ratio CC50/EC50
# [3] = system: HepG2; test: Cytotoxicity against human HepG2 cells assessed as reduction in cell viability incubated for 72 hrs by MTT assay; assay type: cell-based; conditions: hepg2, 72 h
# [4] = system: Leishmania infantum; test: Antileishmanial activity against Leishmania infantum MHOM/MA/67/ITMAP-263 axenic amastigotes expressing luciferase plasmid assessed as reduction in parasite viability incubated for 48 hrs by Steady Glow reagent based luminescence assay; assay type: functional, organism-based; conditions: MHOM/MA/67/ITMAP-263, 48 h
# [5] = system: Trypanosoma brucei brucei; test: Antitrypanosomal activity against blood stream form of Trypanosoma brucei brucei S427 trypomastigotes overexpressing NTR assessed as inhibition of parasite growth; assay type: functional, organism-based
# [6] = system: Leishmania donovani; test: Selectivity index, ratio of EC50 for wild type Leishmania donovani BOB (MHOM/SD/62/1S-CL2D) promastigotes to EC50 for Leishmania donovani BOB (MHOM/SD/62/1S-CL2D) promastigotes overexpressing NTR1; assay type: functional
# [7] = system: Plasma proteins; test: Plasma protein binding incubated for 4 hrs by LCMS analysis
# [8] = Electrochemical behavior of the compound assessed as redox potential corrected toward normal hydrogen electrode by cyclic voltammetry
# [9] = system: Leishmania donovani; test: Antileishmanial activity against Leishmania donovani BOB (MHOM/SD/62/1S-CL2D) promastigotes overexpressing NTR2 assessed as inhibition of parasite growth incubated for 72 hrs by resazurin dye based assay; assay type: functional, organism-based
# Method in brief: (§1)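 LdBOB promastigotes grown at 26 °C in modified M199; NTR1- or NTR2-overexpressing lines kept under nourseothricin (100 µg/mL). Triplicate cultures seeded at 5×10^4 parasites/mL with drug for 72 h; 50 µM resazurin added, fluorescence (ex 528/em 590 nm) read after a further 4 h.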
# [10] = system: Trypanosoma brucei brucei; test: Antitrypanosomal activity against bloodstream form of wild type Trypanosoma brucei brucei S427 trypomastigotes assessed as inhibition of parasite growth; assay type: functional, organism-based
# [11] = Microsomal stability in CD-1 mouse liver microsomes in presence of NADP measured up to 40 mins by LC-MS analysis; assay type: ADME, Microsome
# Method in brief: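 Compound incubated in duplicate with female CD-1 mouse microsomes at 37°C in 50 mM phosphate pH 7.4. Cofactors: 5 mM MgCl₂, 1 mM NADP, 0.4 U/mL G6PDH and 5 mM glucose-6-phosphate. […] Propranolol reference.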
# [12] = system: Leishmania donovani; test: Antileishmanial activity against Leishmania donovani BOB (MHOM/SD/62/1S-CL2D) promastigotes overexpressing NTR1 assessed as inhibition of parasite growth incubated for 72 hrs by resazurin dye based assay; assay type: functional, organism-based; method in brief: as §1
# [13] = Permeability of the compound in pH 7.4 Prisma HT buffer at 100 uM incubated for 4 hrs by PAMPA-BBB assay method; assay type: ADME; conditions: read-out: permeability
# [14] = system: Leishmania donovani; test: Antileishmanial activity against wild type Leishmania donovani BOB (MHOM/SD/62/1S-CL2D) promastigotes assessed as inhibition of parasite growth incubated for 72 hrs by resazurin dye based assay; assay type: functional, organism-based; method in brief: as §1
# [15] = system: Trypanosoma brucei brucei; test: Selectivity index, ratio of EC50 for bloodstream form of wild type Trypanosoma brucei brucei S427 trypomastigotes to EC50 for blood stream form of Trypanosoma brucei brucei S427 trypomastigotes overexpressing NTR; assay type: functional
# [16] = system: Trypanosoma cruzi; test: Antitrypanosomal activity against Trypanosoma cruzi CL Brener amastigotes infected in African green monkey Vero cells assessed as reduction in parasite growth incubated for 120 hrs at 24 hrs post-infection and measured on day 6 post-infection by hemocytometer based light microscopy; assay type: functional, organism-based
# Method in brief: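 Compounds, 2–4-fold serial dilutions over 0,1–25 µM final, applied for 120 h at 37°C. On day 6, released trypomastigotes pooled, centrifuged and counted by haemocytometer. EC50 by nonlinear regression; two experiments, triplicate wells.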
# [17] = system: HepG2; test: Genotoxicity in human HepG2 cells assessed as induction of DNA damage at 1 to 10 uM incubated for 2 to 72 hrs by alkaline comet assay; assay type: toxicity, cell-based; conditions: hepg2, 10 µM
# Method in brief: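 Cells embedded in 0.7% low-melting agarose on film. Alkaline electrophoresis at pH >13, 24 min at 0.8 V/cm, then neutralised, ethanol-fixed and SYBR Gold stained. % tail DNA is the median of 100 cells (two deposits); 1 mM MMS positive control; three independent experiments.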
# [18] = Toxicity in Swiss mouse assessed as lesions on heart at 25 mg/kg, po administered once daily for 5 days; assay type: organism-based; conditions: in vivo, 120 h
# [19] = Toxicity in Swiss mouse assessed as apathy occurence at 50 mg/kg, po administered once daily for 5 days measured for 1 hr; assay type: organism-based; conditions: in vivo
# [20] = Toxicity in Swiss mouse assessed as lesions on brain at 25 mg/kg, po administered once daily for 5 days; assay type: organism-based; conditions: in vivo, 120 h
# [21] = Toxicity in orally dosed Swiss mouse administered once daily for 5 days; assay type: organism-based; conditions: in vivo, po
# [22] = Half life in Swiss mouse at 25 mg/Kg, po measured up to 24 hrs by LCMS analysis; assay type: ADME, organism-based; conditions: in vivo
# Method in brief: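 Female Swiss mice, 8 weeks old, n=4, given a suspension by oral gavage at 25 mg/kg. Tail blood (100 µL, heparin) drawn at 0.5, 1, 3, 6, 9, 12 and 24 h. Samples extracted with ACN containing megalol internal standard plus QuEChERS salts. Analysed by LC-MS/MS (C8 column, negative ESI, MRM); calibration 10–1,000 ng/ml, LLOQ 10 ng/ml.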
# [23] = Toxicity in Swiss mouse assessed as lesions on liver at 25 mg/kg, po administered once daily for 5 days; assay type: organism-based; conditions: in vivo, 120 h
# [24] = Thermodynamic solubility of the compound in phosphate buffer at pH 7.4 by shake flask method; assay type: physicochemical
# Method in brief: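 Shake-flask test, miniaturised: 10 µL of a 50 mM stock in 990 µL phosphate buffer pH 7.4 (ionic strength 50 mM), n=4. Shaken 24 h at room temperature, then centrifuged 12,225 × g for 5 min. Supernatant mixed 1:1 with acetonitrile and read by UV spectrophotometry at compound λmax. Quantified against a three-point calibration (0, 25, 50 µM).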
# [25] = Toxicity in Swiss mouse assessed as lesions on lung at 25 mg/kg, po administered once daily for 5 days; assay type: organism-based; conditions: in vivo, 120 h
# [26] = Toxicity in Swiss mouse assessed as lesions on kidney at 25 mg/kg, po administered once daily for 5 days; assay type: organism-based; conditions: in vivo, 120 h
# [27] = Half life in NMRI mouse at 25 mg/Kg, ig measured up to 24 hrs by LCMS analysis; assay type: ADME; conditions: in vivo, po
structure (smiles),measurement,setting,value
Nc1cc(C(F)(F)F)cc2cc(Br)c(=O)[nH]c12,pEC50,[1],5.06
same,selectivity ratio,[2],> 11
same,CC50,[3],> 100 µM
same,pEC50,[4],< 4.00
C[C@@H]1[C@H](O)[C@@H](C)/C=C/C=C/C=C/C=C/C=C/C=C/C=C/[C@H](O[C@@H]2O[C@H](C)[C@@H](O)[C@H](N)[C@@H]2O)C[C@@H]2O[C@](O)(C[C@@H](O)C[C@@H](O)[C@H](O)CC[C@@H](O)C[C@@H](O)CC(=O)O[C@H]1C)C[C@H](O)[C@H]2C(=O)O [AMPHOTERICIN B],pEC50,[4],7.22
O=c1[nH]c2c([N+](=O)[O-])cc(C(F)(F)F)cc2cc1Br,pEC50,[5],6.05
same,Ratio EC50,[6],3.5
same,Activity,[7],99.4%
same,Activity,[8],-0.36 V
same,pEC50,[1],6.70
same,pEC50,[9],5.31
same,pEC50,[10],5.17
same,t1/2,[11],> 40 min
same,selectivity ratio,[2],206
same,CC50,[3],41.3 µM
same,pEC50,[4],5.41
same,pEC50,[12],5.92
same,"Papp at 4 h, 100 µM",[13],45 ×10⁻⁶ cm/s
same,pEC50,[14],5.39
same,Ratio EC50,[15],7
O=c1[nH]c2c([N+](=O)[O-])cc(C#CCO)cc2cc1Cl,pEC50,[1],6.00
same,selectivity ratio,[2],31
same,CC50,[3],30.9 µM
same,pEC50,[4],5.05
O=c1[nH]c2c([N+](=O)[O-])cc(Br)cc2cc1Cl,pEC50,[5],7.70
same,Ratio EC50,[6],16
same,Activity,[7],99%
same,Activity,[8],-0.37 V
same,pEC50,[16],6.30
same,Activity,[17],Non-Toxic
same,Activity,[18],Non-Toxic
same,Activity,[19],Toxic
same,Activity,[20],Non-Toxic
same,pEC50,[1],7.92
same,pEC50,[9],5.54
same,NOAEL at 120 h,[21],25 mg/kg
same,t1/2,[22],174 min
same,pEC50,[10],6.52
same,t1/2,[11],> 40 min
same,selectivity ratio,[2],1510
same,CC50,[3],18.1 µM
same,Activity,[23],Non-Toxic
same,Therm_solubility,[24],21.7 µM
same,pEC50,[4],5.17
same,Activity,[25],Non-Toxic
same,pEC50,[12],6.52
same,"Papp at 4 h, 100 µM",[13],40.5 ×10⁻⁶ cm/s
same,Activity,[26],Non-Toxic
same,pEC50,[14],5.33
same,Ratio EC50,[15],15
Cc1ccc(C(=O)Nc2ccc(S(=O)(=O)O)c3cc(S(=O)(=O)O)cc(S(=O)(=O)O)c23)cc1NC(=O)c1cccc(NC(=O)Nc2cccc(C(=O)Nc3cc(C(=O)Nc4ccc(S(=O)(=O)O)c5cc(S(=O)(=O)O)cc(S(=O)(=O)O)c45)ccc3C)c2)c1 [SURAMIN],pEC50,[1],7.52
same,selectivity ratio,[2],> 3330
same,CC50,[3],> 100 µM
CSc1ccc(OCc2ncc([N+](=O)[O-])n2C)cc1 [FEXINIDAZOLE],pEC50,[16],5.52
same,pEC50,[1],6.40
same,selectivity ratio,[2],> 500
same,CC50,[3],> 200 µM
same,pEC50,[4],5.47
same,half-life,[27],48 min
O=c1[nH]c2c([N+](=O)[O-])cccc2cc1Cl,Activity,[8],-0.47 V
same,pEC50,[1],5.92
same,selectivity ratio,[2],71
same,pEC50,[4],4.80
O=c1ccc2cc(C(F)(F)F)cc([N+](=O)[O-])c2[nH]1,Activity,[8],-0.39 V
same,pEC50,[1],5.77
same,selectivity ratio,[2],24
same,CC50,[3],41.3 µM
same,pEC50,[4],4.73
CCCCCCCCCCCCCCCCOP(=O)([O-])OCC[N+](C)(C)C [MILTEFOSINE],pEC50,[4],6.10
O=c1[nH]c2c([N+](=O)[O-])cc(Cl)cc2cc1Cl,Activity,[8],-0.37 V
same,pEC50,[1],7.00
same,selectivity ratio,[2],243
same,CC50,[3],24.3 µM
same,pEC50,[4],5.21
O=c1[nH]c2c([N+](=O)[O-])cc(C#CCCCO)cc2cc1Cl,pEC50,[1],6.07
same,selectivity ratio,[2],38
same,CC50,[3],32.7 µM
same,pEC50,[4],5.00
O=C(O)c1ccc(-c2cc3cc(Br)cc([N+](=O)[O-])c3[nH]c2=O)cc1,pEC50,[5],7.00
same,Activity,[8],-0.4 V
same,pEC50,[1],6.70
same,pEC50,[9],5.68
same,pEC50,[10],5.40
same,t1/2,[11],> 40 min
same,selectivity ratio,[2],302
same,CC50,[3],60.4 µM
same,pEC50,[4],5.10
same,pEC50,[12],5.89
same,"Papp at 4 h, 100 µM",[13],1.27 ×10⁻⁶ cm/s
same,pEC50,[14],5.70
same,Ratio EC50,[15],40
